Source: ChEMBL document CHEMBL2406960, “Epimeric methylsulfinyladenosine derivatives from the marine ascidian Herdmania momus” (Bioorg Med Chem Lett, 2013)

Assays:
[1] = Cytotoxicity against human HeLa cells by MTT assay; assay type: cell-based
Outline: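 Mock-infected confluent HeLa cells were treated in duplicate with samples (20 mg/mL DMSO stock) diluted in MEM/2% FBS and incubated under CO2. Viability was read by MTT plus microscopy. CC50 was the concentration that cut mock-infected control absorbance by 50%.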

[2] = test system: rhinovirus B14; test: Antiviral activity against Human rhinovirus 14 infected in human HeLa cells assessed as inhibition of virus-induced cytopathic effect by MTT assay; assay type: functional, organism-based; details: Rhinovirus B
Outline: (§1)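 Confluent HeLa monolayers, in duplicate, got samples (20 mg/mL DMSO stock) diluted in MEM/2% FBS, then virus at 200 CCID50 per well, and were incubated under CO2. Protection was read by MTT and by microscopic inspection. EC50 was the concentration protecting 50% of cells from virus-induced cytotoxicity.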

[3] = test system: Coxsackievirus B3; test: Antiviral activity against Human coxsackievirus B3 infected in human HeLa cells assessed as inhibition of virus-induced cytopathic effect by MTT assay; assay type: functional, organism-based; details: Enterovirus B; outline: as §1
[4] = test system: Coxsackievirus B1; test: Antiviral activity against Human coxsackievirus B1 infected in human HeLa cells assessed as inhibition of virus-induced cytopathic effect by MTT assay; assay type: functional, organism-based; details: Enterovirus B; outline: as §1
[5] = Antiviral activity against Human rhinovirus 17 infected in human HeLa cells assessed as inhibition of virus-induced cytopathic effect by MTT assay; assay type: functional, cell-based, Human rhinovirus B17; details: Rhinovirus B; outline: as §1
[6] = Antiviral activity against Human rhinovirus 71 infected in human HeLa cells assessed as inhibition of virus-induced cytopathic effect by MTT assay; assay type: functional, cell-based, Human rhinovirus A71; details: Rhinovirus A; outline: as §1
[7] = test system: Poliovirus 3; test: Antiviral activity against Human poliovirus 3 infected in human HeLa cells assessed as inhibition of virus-induced cytopathic effect by MTT assay; assay type: functional, organism-based; details: Enterovirus C
Outline: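 Confluent HeLa cells in 96-well plates, in duplicate; samples (20 mg/mL DMSO stock) diluted in MEM/2% FBS, then virus added at 200 CCID50 per well; incubated in CO2 incubator. Protection of cells from virus cytopathic effect read by MTT absorbance and microscopy; EC50 = concentration protecting 50% of cells. Cytotoxicity on mock-infected cells, CC50 = 50% absorbance reduction.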

C[S+]([O-])C[C@H]1O[C@@H](n2cnc3c(N)ncnc32)[C@H](OC(=O)c2c[nH]c3cc(Br)c(O)cc23)[C@@H]1O (mixture of isomers)
> 100 µg/mL: CC50 [1] | EC50 [2] | EC50 [3] | EC50 [4] | EC50 [5] | EC50 [6] | EC50 [7]

C[S+]([O-])C[C@H]1O[C@@H](n2cnc3c(N)ncnc32)[C@H](O)[C@@H]1OC(=O)c1c[nH]c2cc(Br)c(O)cc12 (some centres undefined)
> 100 µg/mL: CC50 [1] | EC50 [2] | EC50 [3] | EC50 [4] | EC50 [5] | EC50 [6] | EC50 [7]
